This is a sample that favours compounds with a hit; in the whole collection about 2% have one here.
APJ ag: agonists of human apelin receptor APJ, primary screen, CHO-K1 cells, PathHunter beta-arrestin, luminescence; P35414; 0% DMSO wells, 100% apelin; activation, % at 20 µM; hit rate 0.11% among 330,000; AID 2520, 2010;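 active = activation more than six SD over the plate average, tested at 20 µM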;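 note: 0% = DMSO alone and 100% = apelin-13 at 10 nM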
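Material: CHO-K1 APJ beta-arrestin complementation cell line; Input: cell density 1000 per well; Incubation: compound stimulation 90 min at 25 °C, detection 60 min; Signal: luminescence from split beta-galactosidase complementation, Galacton Star/Emerald II substrate; Controls: DMSO-only wells as negative, 10 nM Apelin-13 as positive control.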
CCR6 antag: CCR6 receptor antagonists, primary screen, cell-based, CHO-K1, luminescence, beta-arrestin, uHTS; C-C chemokine receptor type 6 (Homo sapiens), P51684; CHO-K1 CCR6 PathHunter beta-arrestin, CCL20-stimulated; inhibition, % at 20 µM; hit rate 0.49% among 340,000; AID 493098, 2011;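 active = compounds whose inhibition of the agonist-driven luminescence signal at 20 µM reaches about 50%, limit read from the data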;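 note: cells stimulated with CCL20 at 14 nM final; plate controls were DMSO with CCL20 for no effect and DMSO without agonist for full effect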
Target sequence (P51684 whole entry, looked up): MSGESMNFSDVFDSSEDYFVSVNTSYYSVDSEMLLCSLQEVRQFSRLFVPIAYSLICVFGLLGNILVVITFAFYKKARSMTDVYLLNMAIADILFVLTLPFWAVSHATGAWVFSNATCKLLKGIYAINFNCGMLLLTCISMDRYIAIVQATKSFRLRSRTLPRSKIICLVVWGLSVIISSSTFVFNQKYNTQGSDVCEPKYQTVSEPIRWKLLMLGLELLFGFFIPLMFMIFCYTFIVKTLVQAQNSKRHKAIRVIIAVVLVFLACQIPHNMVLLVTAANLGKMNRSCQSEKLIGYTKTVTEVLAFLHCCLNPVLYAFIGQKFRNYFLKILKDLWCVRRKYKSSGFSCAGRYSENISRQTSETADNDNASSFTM
EBI2 antag: EBI2 receptor antagonists, beta-arrestin recruitment, primary screen, cell-based, luminescence, 7a,25-OHC stimulation, uHTS | AID 651636, 2012 | 7a,25-OHC stimulated | inhibition, % at 5 µM | hit rate 0.81% among 360,000 | G-protein coupled receptor 183 (Homo sapiens), P32249; in the data active = inhibition above about 38%;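 note: enzyme fragment complementation signal reports receptor beta-arrestin coupling in cells; 0% = agonist plus DMSO wells and 100% = wells without agonist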
FXN GAA850 act: FXN promoter activators, primary screen, cell-based, luciferase luminescence, HEK293 lucGAA850 | HEK293 lucGAA850 FXN promoter luciferase reporter, 24 h; percent of 10 µM SAHA response | hit rate 0.56% among 360,000 | AID 540364, 2011 | activation, % at 6 µM;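 active = activation above the average of all compounds screened plus 3 SD, cutoff fixed separately per campaign, cut at about 7.5% in these data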;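 note: 0% = DMSO wells and 100% = 10 µM SAHA wells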
APJ antag: antagonists of human apelin receptor APJ, primary screen, CHO-K1 cells, beta-arrestin complementation, luminescence | inhibition, % at 20 µM | hit rate 0.32% among 330,000 | P35414 | AID 2521, 2010;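 active = inhibition above about 40% at 20 µM, limit read from the data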;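 note: cells challenged with 10 nM apelin-13 agonist together with compound; plate controls were apelin-13 plus DMSO wells for no effect and DMSO wells lacking apelin-13 for full effect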
CXCR6 inh: CXCR6 receptor inhibitors, primary screen, cell-based, beta-arrestin, luminescence, CHO-K1 PathHunter, 1536-well; C-X-C chemokine receptor type 6 (Homo sapiens), O00574; inhibition, % at 20 µM; hit rate 0.36% among 360,000; AID 602244, 2012; in the data active = inhibition above about 34%, passing the limit was not always enough;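 note: antagonist mode with CXCL16 agonist at 10 nM final; 0% = 10 nM CXCL16 with DMSO and 100% = unstimulated wells without agonist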
Target sequence (O00574 whole entry, looked up): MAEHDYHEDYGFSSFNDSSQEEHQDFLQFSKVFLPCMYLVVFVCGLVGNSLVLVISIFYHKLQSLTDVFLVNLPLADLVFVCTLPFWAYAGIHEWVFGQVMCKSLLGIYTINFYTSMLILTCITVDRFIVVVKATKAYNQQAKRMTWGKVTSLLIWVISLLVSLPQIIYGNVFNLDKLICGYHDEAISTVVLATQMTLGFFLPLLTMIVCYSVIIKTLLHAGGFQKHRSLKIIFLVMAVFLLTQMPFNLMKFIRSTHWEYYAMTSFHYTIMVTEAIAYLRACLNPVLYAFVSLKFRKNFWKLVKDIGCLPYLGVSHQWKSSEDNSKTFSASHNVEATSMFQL
EBI2 antag conf: EBI2 antagonist hit retest, beta-arrestin, confirmation, cell-based, single concentration, luminescence, 7a,25-OHC stimulation | shares compounds with EBI2 antag | 7a,25-OHC antagonism | inhibition, % at 5 µM | hit rate 29% among 2,400 | AID 651997, 2013;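 active = inhibition of at least 50%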
EBI2 agonist: EBI2 agonist activity of antagonist hits, confirmation, counter-screen for EBI2 antagonist project, cell-based, single concentration, agonist mode, luminescence; shares compounds with EBI2 antag; EBI2-expressing cells, 60 min; 0% vehicle, 100% 7α,25-dihydroxycholesterol control; activation, % at 5 µM; 2,400 tested, under 10 active;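 active = activation of at least 50%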
bGal cs: E. coli beta-galactosidase enzyme inhibition, confirmation, counter-screen for EBI2 antagonist project, biochemical, luminescence, single concentration; AID 652176, 2013; purified beta-galactosidase, luminescent Galacton Star, 15 min; hit rate 1% among 2,400; shares compounds with EBI2 antag; inhibition, % at 5 µM;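 active = replicate-average signal at least 3 plate SD below neutral wells, shown as high inhibition, flagging enzyme-inhibiting false positives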;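 note: 0% = DMSO wells with enzyme and 100% = wells lacking enzyme; higher means stronger loss of beta-gal luminescence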
The depositor's hits bear a star; . = no result shown.

SMILES | APJ ag | CCR6 antag | EBI2 antag | FXN GAA850 act | APJ antag | CXCR6 inh | EBI2 antag conf | EBI2 agonist | bGal cs
COC(=O)c1c(NC(=O)c2ccco2)sc(C)c1C | -8 | 9 | 1 | 1 | -2 | 6 | . | . | .
CCOC(=O)CN1CCC(c2cc(-c3ccc(Cl)cc3)n[nH]2)CC1 | 0 | 10 | 40* | -1 | 10 | 4 | 37 | -2 | -5
Cc1c(Cl)cccc1NC(=O)CCN1C(=O)C2CC=CCC2C1=O (centres undefined) | 5 | 12 | -1 | 0 | 6 | 0 | . | . | .
CCOC(=O)c1cnn(-c2nc(-c3ccc(F)cc3)cs2)c1C(F)(F)F | -2 | 7 | 53* | -1 | -6 | -12 | 56* | 1 | 6
COc1cc2oc(=O)cc(CN(Cc3ccccc3)Cc3ccccc3)c2cc1Cl | . | . | 45* | . | . | 12 | 38 | -1 | -2
COCCOC(=O)c1c(NC(=O)COC(=O)Cc2cccc(OC)c2)sc(C(N)=O)c1C | -10 | 10 | 44* | -2 | 13 | 0 | 17 | -2 | -19
C=C(C)COc1ccc(-c2nc(N)nc(C)c2-c2ccc(OC)cc2)c(O)c1 | -3 | 2 | 44* | 2 | 2 | 7 | 22 | -1 | -14
COc1cc(CN(C)C)cc(C=O)c1O | 12 | -11 | 9 | 2 | -31 | 1 | . | . | .
C=CCNC(=S)Nc1cc(S(=O)(=O)N2CCOCC2)ccc1-n1cncn1 | 0 | 26 | -2 | 2 | 9 | 13 | . | . | .
CC(C)Oc1ccc(F)cc1-c1cc(C(=O)N2CCc3ccccc3C2)[nH]n1 | . | . | 3 | 0 | . | -6 | . | . | .
COc1ccc(N2CCN(C(=O)c3cc4cc(Cl)ccc4[nH]3)CC2)cc1 | 0 | -4 | 75* | 1 | -25 | -8 | 59* | 2 | 6
CCc1nc2c(OCCn3cccc3)cccn2c1N(C)C(=O)c1ccccc1F | . | . | -4 | 0 | . | 8 | . | . | .
COc1cccc2sc3cc(NCc4ccc5c(c4)OCO5)ccc3c(=O)c12 | -3 | 4 | 1 | 7 | -5 | -4 | . | . | .
CCn1c(SCC(=O)NNC(=O)c2ccc(OC)cc2)nnc1-c1cccnc1 | -3 | 16 | 59* | -1 | 2 | 7 | 15 | 1 | 2
CC(=O)Nc1ccc(-c2ccnc3c2CC(C)(C(=O)NCc2ccco2)O3)cc1 (centres undefined) | . | . | 1 | -6 | . | 10 | . | . | .
Cc1occc1-c1nnc(SCC(=O)NCCc2ccccc2)n1C(C)c1ccccc1 (centres undefined) | 2 | 12 | 51* | -2 | -9 | 6 | 27 | -2 | -11
COc1ccc(OCC(=O)N2CCN(C(=O)c3cccc(F)c3)CC2)cc1 | -6 | 9 | 81* | -1 | -20 | -6 | 61* | -1 | 5
COc1ccc(Br)c(Cn2c(C)c(C(=O)NCc3cccc([N+](=O)[O-])c3)sc2=O)c1 | . | . | 0 | -1 | . | 9 | . | . | .
COc1cc(C#Cc2c(-c3cncn3C)n(C)c3ccc(-c4cc(OC)c(OC)c(OC)c4)cc23)cc(OC)c1 | -2 | -5 | 50* | 1 | 9 | 5 | 9 | 1 | 5
CCc1ccc(Oc2coc3cc(OCC(=O)Nc4cc(C)ccc4C)ccc3c2=O)cc1 | 4 | 2 | 52* | 2 | 15 | -5 | 11 | 0 | -11
CC1(Cc2cc(Cl)ccc2C(F)(F)F)C(=O)Nc2cc(C(F)(F)F)ccc21 (centres undefined) | . | . | -23 | 2 | . | -2 | . | . | .
O=C(NCCN1CCCCC1)c1cccc2c1C(=O)c1ccc(N3CCCC3)cc1S2(=O)=O | 2 | 13 | -4 | -1 | 9 | 6 | . | . | .
Cc1ccc(C2CC(=O)C=C(Nc3ccc(Cl)cc3)C2)cc1 (centres undefined) | -2 | -3 | 75* | 0 | 0 | -5 | 64* | 3 | 6
C[C@H](O)[C@@H]1C(=O)N2CCc3c([nH]c4ccccc34)[C@@H]2C[C@@H]1N(C)S(=O)(=O)c1ccccc1 | . | . | -13 | -6 | . | -6 | . | . | .
CC(C)OC(=O)N(C)C[C@@H]1OCc2cnnn2CCCC(=O)N([C@@H](C)CO)C[C@H]1C | . | . | -11 | -1 | . | -7 | . | . | .
SMILES | APJ ag | CCR6 antag | EBI2 antag | FXN GAA850 act | APJ antag | CXCR6 inh | EBI2 antag conf | EBI2 agonist | bGal cs
COc1ccc(-n2c(N)c(C(=O)NCc3ccco3)c3nc4ccccc4nc32)cc1 | -2 | 16 | 19 | 3 | 4 | 3 | . | . | .
COc1ccc(CNC(=O)C2CCN(S(=O)(=O)c3cccc(C(F)(F)F)c3)CC2)cc1 | 1 | 10 | 54* | 2 | 5 | -6 | 38 | 0 | -16
COc1ccc(C(=O)C(=O)N2CCC(Cc3ccccc3)CC2)cc1OC | . | . | 12 | . | . | . | . | . | .
COc1ccc(COC(=O)C2CCN(C(=O)c3ccc(Cl)cc3)CC2)cc1F | -5 | 27 | 49* | 0 | 11 | 4 | 49 | 0 | 0
Cc1ccc(Oc2nc3ccccn3c(=O)c2/C=C(\C#N)C(=O)Nc2c(C)n(C)n(-c3ccccc3)c2=O)cc1 | 2 | -9 | 57* | 4 | -4 | 1 | 62* | 0 | 8
O=C(NCc1ccc(F)cc1)C1CCN(S(=O)(=O)c2ccc(Br)s2)CC1 | -1 | 26 | 52* | -2 | 9 | -2 | 19 | -1 | -4
COc1ccccc1N1CCN(S(=O)(=O)CCNC(=O)/C=C/c2ccc3c(c2)OCO3)CC1 | . | . | 78* | -5 | . | 2 | 59* | 0 | 8
O=C(CN1CCN(C(=O)C2CCN(C(=O)/C=C/c3ccccc3)CC2)CC1)Nc1ccccc1Cl | 0 | 11 | 88* | 3 | 11 | 5 | 56* | 1 | 6
